Activity calls are given as the source filed them. The rule behind the calls is not given here.
Legend:
Format in all cases: cell-based
[1] = system: KBVIN; assay: Inhibition of P-gp-mediated multidrug-resistance in human KBVIN cells assessed as paclitaxel-induced cytotoxicity at 10 uM after 72 hrs by SRB assay
Procedure, shortened: (§1)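 KBvin cells were exposed to graded concentrations of anticancer drug (doxorubicin, paclitaxel or vincristine), alone or with 10 μM test compound, for 72 h. Growth was read by SRB assay. IC50 was found by log-linear interpolation. Reversal fold = IC50 (drug alone) / IC50 (drug + compound). Verapamil was the positive control. Each experiment was run at least three times.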

[2] = system: KBVIN; assay: Inhibition of P-gp-mediated multidrug-resistance in human KBVIN cells assessed as vincristine-induced cytotoxicity at 10 uM after 72 hrs by SRB assay; procedure, shortened: as §1
[3] = target: T1, ATP-dependent translocase ABCB1 (Homo sapiens, UniProt P08183); assay: Inhibition of P-gp over expressed in human multidrug-resistant KBVIN cells assessed as intracellular accumulation of doxorubicin at 10uM after 3 hrs by fluorescence microplate reader analysis relative to control
T1 sequence (P08183 whole entry): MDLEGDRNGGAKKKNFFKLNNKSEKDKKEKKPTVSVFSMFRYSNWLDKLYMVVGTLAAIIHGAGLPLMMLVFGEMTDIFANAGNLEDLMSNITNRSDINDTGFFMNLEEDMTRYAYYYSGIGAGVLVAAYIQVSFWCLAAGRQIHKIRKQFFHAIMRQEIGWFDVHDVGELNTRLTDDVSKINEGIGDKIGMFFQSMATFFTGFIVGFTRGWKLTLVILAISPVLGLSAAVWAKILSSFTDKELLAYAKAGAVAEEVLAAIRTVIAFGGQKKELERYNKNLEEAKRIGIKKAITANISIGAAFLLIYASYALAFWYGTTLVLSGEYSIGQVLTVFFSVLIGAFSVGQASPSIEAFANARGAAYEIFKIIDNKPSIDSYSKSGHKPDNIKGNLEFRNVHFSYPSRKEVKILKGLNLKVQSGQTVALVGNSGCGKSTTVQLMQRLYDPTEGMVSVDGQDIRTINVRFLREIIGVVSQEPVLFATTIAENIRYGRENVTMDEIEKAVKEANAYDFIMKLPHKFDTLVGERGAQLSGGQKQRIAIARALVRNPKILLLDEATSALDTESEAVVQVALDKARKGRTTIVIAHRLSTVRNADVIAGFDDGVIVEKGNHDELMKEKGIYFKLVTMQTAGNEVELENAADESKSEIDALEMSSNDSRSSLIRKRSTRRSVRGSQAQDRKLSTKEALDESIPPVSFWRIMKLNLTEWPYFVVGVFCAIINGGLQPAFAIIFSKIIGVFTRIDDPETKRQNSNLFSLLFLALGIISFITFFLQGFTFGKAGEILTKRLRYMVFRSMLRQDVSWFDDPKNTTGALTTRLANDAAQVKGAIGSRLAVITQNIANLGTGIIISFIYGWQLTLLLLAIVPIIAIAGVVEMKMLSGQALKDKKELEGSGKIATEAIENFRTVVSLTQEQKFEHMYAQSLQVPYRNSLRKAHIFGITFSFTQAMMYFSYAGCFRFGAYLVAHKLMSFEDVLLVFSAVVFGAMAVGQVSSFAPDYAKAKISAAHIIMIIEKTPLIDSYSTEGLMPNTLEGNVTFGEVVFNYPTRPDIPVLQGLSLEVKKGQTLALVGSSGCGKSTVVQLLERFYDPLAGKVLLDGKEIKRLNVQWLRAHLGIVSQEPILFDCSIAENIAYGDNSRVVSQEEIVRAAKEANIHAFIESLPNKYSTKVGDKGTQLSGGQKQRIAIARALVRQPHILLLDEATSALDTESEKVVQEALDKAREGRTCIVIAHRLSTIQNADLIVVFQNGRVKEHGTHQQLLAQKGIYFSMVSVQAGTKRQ
Procedure, shortened: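 KBvin cells at 5 × 10^3/well were pretreated with compound for 1 h, then given doxorubicin (10 μM final) for 3 h. Cells were washed with ice-cold PBS and lysed in 1% SDS/PBS. Verapamil or CsA served as positive control.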

[4] = system: KBVIN; assay: Inhibition of P-gp-mediated multidrug-resistance in human KBVIN cells assessed as fold decrease in doxorubicin IC50 for cytotoxic activity at 10 uM after 72 hrs by SRB assay relative to control; procedure, shortened: as §1
[5] = system: KBVIN; assay: Inhibition of P-gp-mediated multidrug-resistance in human KBVIN cells assessed as doxorubicin-induced cytotoxicity at 10 uM after 72 hrs by SRB assay; procedure, shortened: as §1
[6] = system: KBVIN; assay: Inhibition of P-gp-mediated multidrug-resistance in human KBVIN cells assessed as fold decrease in vincristine IC50 for cytotoxic activity at 10 uM after 72 hrs by SRB assay relative to control; procedure, shortened: as §1
[7] = system: KBVIN; assay: Inhibition of P-gp-mediated multidrug-resistance in human KBVIN cells assessed as fold decrease in paclitaxel IC50 for cytotoxic activity at 10 uM after 72 hrs by SRB assay relative to control; procedure, shortened: as §1
[8] = system: NIH3T3; assay: Inhibition of human P-gp-mediated multidrug-resistance in mouse NIH3T3 MDR cells assessed as potentiation of in vincristine-induced cytotoxic activity at 10 uM after 72 hrs by SRB assay; conditions: Mus musculus cells expressing human P-gp
[9] = target: T1, ATP-dependent translocase ABCB1; assay: Inhibition of P-gp over expressed in human multidrug-resistant KBVIN cells after 10 mins by calcein AM accumulation assay
Procedure, shortened: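 KBvin cells at 5 × 10^3/well were pretreated with samples for 1 h, then given calcein-AM (1 μM final) for 10 min. Cells were washed with ice-cold PBS and lysed in 1% SDS/PBS. Calcein fluorescence read at Ex 494/Em 517 nm. Verapamil or CsA served as positive control.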

[10] = system: A549; assay: Antiproliferative activity against human A549 cells after 72 hrs by SRB assay; conditions: for IC50: Homo sapiens, A549, 72 h
Procedure, shortened: (§2)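 SRB assay. Cells at 3–5 × 10^3/well were exposed to a range of sample concentrations for 72 h. They were fixed in 50% TCA for 30 min, stained with 0.04% SRB for 30 min, and the dye was dissolved in 10 mM Tris base. Absorbance read at 515 nm. Medium was RPMI 1640 with 10% FBS at 37 °C, 5% CO2. KBvin cells were kept in 100 nM vincristine.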

[11] = system: KB; assay: Antiproliferative activity against human KB cells after 72 hrs by SRB assay; conditions: for IC50: Homo sapiens, KB; procedure, shortened: as §2
[12] = Antiproliferative activity against human multidrug-resistant KBVIN cells after 72 hrs by SRB assay; conditions: for IC50: Homo sapiens, KBVIN; procedure, shortened: as §2
[13] = system: DU-145; assay: Antiproliferative activity against human DU145 cells after 72 hrs by SRB assay; conditions: for IC50: Homo sapiens, DU-145, 72 h; procedure, shortened: as §2
[14] = system: NIH3T3; assay: Inhibition of human P-gp-mediated multidrug-resistance in mouse NIH3T3 MDR cells assessed as potentiation of in paclitaxel-induced cytotoxic activity at 10 uM after 72 hrs by SRB assay; conditions: human P-gp expressed in mouse cells
[15] = system: KBVIN; assay: (§3) Inhibition of P-gp-mediated multidrug-resistance in human KBVIN cells assessed as paclitaxel-induced cytotoxicity after 72 hrs by SRB assay
Procedure, shortened: (§4)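 KBvin cells were cultured with 100 nM paclitaxel plus a range of compound concentrations. Growth was read by SRB, and the EC50 of reversal was derived. Verapamil was the comparator.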

[16] = as §3; procedure, shortened: as §4
[17] = system: KBVIN; assay: Inhibition of P-gp-mediated multidrug-resistance in human KBVIN cells assessed as […] of paclitaxel-induced cell survival rate at 10 uM after 72 hrs by SRB assay

Row | IC50 [10] [µM] | IC50 [11] [µM] | IC50 [13] [µM] | Compound | IC50 [12] [µM] | inhibition [17] | other results
1 |  |  |  | COc1ccc(CCN(C)CCCC(C#N)(c2ccc(OC)c(OC)c2)C(C)C)cc1OC (centres undefined) |  |  | Activity [1]: Active; Activity [2]: Active; fold change (FC) [3]: 1.2; fold change (FC) [4]: 9; Activity [5]: Active; fold change (FC) [6]: 109; fold change (FC) [7]: 31
2 | > 100 | > 100 | > 100 | COc1cc(C(=O)OCc2cc(OC)c3c(c2-c2c(COC(=O)c4cc(OC)c(OC)c(OC)c4)cc(OC)c4c2OCO4)OCO3)cc(OC)c1OC | > 100 |  | inhibition [8]: Active; inhibition (INH) [9]: Dose-dependent effect; Activity [1]: Active; Activity [2]: Active; fold change (FC) [3]: 1.2; fold change (FC) [4]: 23; Activity [5]: Active; inhibition [14]: Active; fold change (FC) [6]: 566; fold change (FC) [7]: 222; inhibition [15]: Dose-dependent effect; EC50 [16]: 1.87 µM
3 |  |  |  | CCCC(=O)OCc1c(Br)c(OC)c2c(c1-c1c(COC(=O)CCC)c(Br)c(OC)c3c1OCO3)OCO2 |  | inactive | Activity ([10]; human, a549, 72 h): Toxic; Activity ([11]; human, kb): Toxic; Activity ([12]; human, kbvin): Toxic; Activity ([13]; human, du-145, 72 h): Toxic
4 | > 100 | > 100 | > 100 | COc1cc(COC(=O)c2ccc(C#N)cc2)c(-c2c(COC(=O)c3ccc(C#N)cc3)cc(OC)c3c2OCO3)c2c1OCO2 | > 100 | inactive | 
5 | > 100 | > 100 | > 100 | COc1c(Br)c(CO)c(-c2c(CO)c(Br)c(OC)c3c2OCO3)c2c1OCO2 | > 100 | inactive | 
6 | > 100 | > 100 | > 100 | COc1cc(COC(=O)c2ccc([N+](=O)[O-])cc2)c(-c2c(COC(=O)c3ccc([N+](=O)[O-])cc3)cc(OC)c3c2OCO3)c2c1OCO2 | > 100 | inactive | 
7 | > 100 | > 100 | > 100 | COC(=O)c1c(Br)c(OC)c2c(c1-c1c3c(c(OC)c(Br)c1C(=O)OC)OCO3)OCO2 | > 100 | inactive | 
8 | > 100 | > 100 | > 100 | COc1cc(COC(C)=O)c(-c2c(COC(C)=O)cc(OC)c3c2OCO3)c2c1OCO2 | > 100 | inactive | 
9 | > 100 | > 100 | > 100 | COc1c2c(c3c(c1Br)c(=O)oc(=O)c1c(Br)c(OC)c4c(c13)OCO4)OCO2 | > 100 | inactive | 
10 | > 100 | > 100 | > 100 | COc1cc(COC(=O)c2ccc3c(c2)OCO3)c(-c2c(COC(=O)c3ccc4c(c3)OCO4)cc(OC)c3c2OCO3)c2c1OCO2 | > 100 | inactive | 
11 | > 100 | > 100 | > 100 | COc1c(Br)c(CO)c(-c2c3c(c(OC)c(Br)c2C(=O)O)OCO3)c2c1OCO2 | > 100 | inactive | 
12 | > 100 | > 100 | > 100 | COc1cc(COC(=O)C(C)(C)C)c(-c2c(COC(=O)C(C)(C)C)cc(OC)c3c2OCO3)c2c1OCO2 | > 100 |  | inhibition [8]: Active; inhibition (INH) [9]: Dose-dependent effect; Activity [1]: Active; Activity [2]: Active; fold change (FC) [3]: 1.2; fold change (FC) [4]: 46; Activity [5]: Active; inhibition [14]: Active; fold change (FC) [6]: 349; fold change (FC) [7]: 37; inhibition [15]: Dose-dependent effect; EC50 [16]: 2.81 µM

— ChEMBL document CHEMBL2086383, “Antitumor agents. 293. Nontoxic dimethyl-4,4'-dimethoxy-5,6,5',6'-dimethylenedioxybiphenyl-2,2'-dicarboxylate (DDB) analogues chemosensitize multidrug-resistant cancer cells to clinical anticancer drugs” (J Med Chem, 2012)
